Only some compounds are listed: those with a hit (about 2.7% of all), similar ones and a draw of the others.
IMP-1 inh: IMP-1 metallo-beta-lactamase inhibitors, primary screen, biochemical, epi-absorbance readout, Pseudomonas aeruginosa enzyme; inhibition, % at 5.6 µM; 0.45% of 290,000 active; AID 1556, 2009; purified IMP-1, nitrocefin hydrolysis, epi-absorbance fluorescence; metallo-beta-lactamase IMP-1 (Pseudomonas aeruginosa);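 active = inhibition above the mean plus 3 SD of all compounds in the same screening run, cut at about 4.5% in these data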;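 also: 0% = IMP-1 with DMSO and 100% = DMSO wells lacking enzyme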
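System: Purified IMP-1 | Read-out basis: Percent enzyme inhibition | Controls: IMP-1 with DMSO as 0%, enzyme-free DMSO as 100% | Replicates: One well per compound | Doses: 5.6 µM nominal single concentration | Detection: Epi-absorbance fluorescence, 480 nm excitation, 530 nm emission | Incubation: 25 °C, 15 min preincubation, 25 min reaction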
M18AAP inhibitor: PfM18AAP inhibitors, malaria aminopeptidase, primary screen, biochemical, QFRET, recombinant enzyme; M18 aspartyl aminopeptidase (Plasmodium falciparum 3D7); H-Glu-NHMec fluorogenic cleavage; inhibition, % at 7.35 µM; 1.2% of 290,000 active; AID 1822, 2009;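 active = inhibition above the campaign mean inhibition over all tested compounds plus 3 SD, cut at about 28% in these data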;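 also: 0% = plate median of test compound wells and 100% = 2 mM ZnCl2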
VIM-2 inhibitor: VIM-2 metallo-beta-lactamase inhibitors, primary screen, biochemical, epi-absorbance readout, Pseudomonas aeruginosa enzyme; inhibition, % at 5.6 µM; purified VIM-2, nitrocefin hydrolysis, epi-absorbance fluorescence; AID 1527, 2009; 0.89% of 290,000 active;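 active = inhibition above the mean of all tested compounds plus 3 SD, cutoff set per screening run, cut at about 7.5% in these data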;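 also: red hydrolysis product quenches plate fluorescence so inhibitors raise well fluorescence; 0% = enzyme with DMSO and 100% = DMSO without enzyme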
Fh CTSL1 inh: Fasciola hepatica cathepsin L1 inhibitors, primary screen, counter-screen for PFM18AAP inhibitor project, biochemical, QFRET, fluorogenic peptide substrate | recombinant F. hepatica cathepsin L1, Z-Leu-Arg-MCA fluorescence | inhibition, % at 5.96 µM | 0.49% of 300,000 active;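 active = inhibition above the mean of all tested compounds plus 3 SD, set per screening campaign, cut at about 17% in these data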;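 also: 0% = plate median of test compound wells and 100% = 1 µM Z-Phe-Ala-diazomethylketone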
* hit, by the source's call; · = no result given; ! = not confirmed by another sample.

SMILES	IMP-1 inh	M18AAP inhibitor	VIM-2 inhibitor	Fh CTSL1 inh
CS/C(N)=N/N=C/c1cc(C)ccc1O	-0.9	26.0	-1.0	-3.4
Cc1oc(-c2cccc(Cl)c2)nc1CS(=O)(=O)CC(=O)NCCN1CCCC1	-4.5	2.3	-3.8	90.5*
CN(C)Cc1c(O)ccc2c(=O)c(-c3ccc(Cl)cc3)coc12	-0.9	-11.3	-0.5	8.1
CCN(Cc1cc(=O)n2ccsc2n1)Cc1nc2ccccc2c(=O)[nH]1	-0.5	-6.4	-1.1	-3.3
CCOc1ccccc1Nc1ccnc2cc(Cl)ccc12	-0.6	1.3	-4.3	-1.0
O=C(O)CCC(=O)N1N=C(c2ccc(Br)cc2)CC1c1cccs1 (stereo not given)	-2.5	-4.8	7.9*	0.3
CC(=O)N1CCC2(CC1)C(C#N)=C(N)Oc1n[nH]c(CSc3ccc(C)cc3)c12	-4.7	12.8	-1.3	-0.8
COc1ccccc1C1NC(=O)NC(C)=C1C(=O)Nc1cccc(C)c1C (stereo not given)	5.0*	-9.6	-0.3	-1.3
Cc1ccc(S(=O)(=O)c2cn(C)c3cc(N4CCOCC4)c(F)cc3c2=O)cc1	-1.7	-3.5	2.7	1.6
Cc1cccc(-n2c(SCc3cc(=O)n4ccsc4n3)nc3ccccc32)c1	5.0*	-2.8	-0.6	3.8
CC(C)c1nc(C(=O)N2CCCC(CCC(=O)N(C)CCc3ccccn3)C2)cs1 (stereo not given)	-1.7	6.3	-1.2	-0.1
CC(C)c1cc(NCCOCCO)n2c(nc3ccccc32)c1C#N	-0.5	0.1	11.9*	-2.6
CCCc1nc(SCc2cccnc2)c2c(=O)n(C)c(=O)n(C)c2n1	-4.5	2.1	10.3*	4.8
Oc1oc(-c2ccccc2)nc1C=NCc1ccncc1	-1.9	7.7	-2.9	36.2*
Cn1cccc1CC(=O)NNC(=S)NC(=O)c1ccccc1Br	-6.4	18.1	-2.6	0.0
NC(=O)c1ccccc1N/C=C/C(=O)c1ccc(Cl)cc1Cl	-3.5	-0.5	8.0*	·
CC(C)c1cc(-c2n[nH]c(=S)n2Cc2ccccc2)cs1	0.7	-9.6	0.8	1.4
Cc1cc(C)c(S(=O)(=O)Nc2ccnc(-c3cccnc3)n2)c(C)c1	-2.9	-0.8	-4.5	-2.5
COc1ccccc1NS(=O)(=O)c1ccc2oc(N)nc2c1	-1.9	7.3	0.5	-4.4
Cc1nnc2c3ccccc3c(Cl)nn12	-1.3	-2.8	4.9	-0.8
CC(C)C(=O)NNC(=O)CSc1ncnc2c1cnn2-c1ccccc1Cl	-1.9	-5.9	2.7	43.9*
Oc1oc(-c2ccccc2)nc1/C=N/c1nccs1	-0.9	2.4	-1.8	45.0*
COCCSc1ccccc1C(=O)NCCc1ccccc1	-2.9	12.5	-2.3	1.2
O=C(O)c1cc(O)c2c(c1)C(=O)c1cccc(O)c1C2=O	4.6*	28.5*	6.6	0.3
CCOC(=O)COc1ccc2c(C#N)c3ccccn3c2c1	-0.3	-2.1	1.4	·
SMILES	IMP-1 inh	M18AAP inhibitor	VIM-2 inhibitor	Fh CTSL1 inh
O=C(CN1C(=O)/C(=C/c2ccccc2)SC1=S)N1CCN(CCc2ccccn2)CC1	-0.3	-4.8	1.1	2.9
CSc1ccccc1NC(=O)c1cc(-c2cccnc2)nc2ccc(Br)cc12	6.3*	-2.9	-1.4	-1.7
COc1ccc(C(=O)N/N=C\c2coc3ccccc3c2=O)cc1	-1.7	20.4	-4.5	5.2
O=C(O)c1ccc(S(=O)(=O)c2ccc(Sc3ccc(C(=O)O)c(C(=O)O)c3)cc2)cc1	3.4	0.0	8.9*	-1.4
COC(=O)c1ccc(Nc2c([N+](=O)[O-])c(=O)oc3ccccc23)cc1	-2.9	5.5	-2.0	-1.5
CC(C)C[C@H](NC(=O)N1CC(=O)Nc2ccccc21)C(=O)N[C@H](Cc1c[nH]c2ccccc12)C(=O)O	-2.8	4.5	-1.3	37.9*
N=c1c(C(=O)NCC2CCCO2)cc2c(=O)n3ccccc3nc2n1Cc1ccc(F)cc1 (stereo not given)	-0.2	-10.3	9.7*	-1.8
O=C1CC(=O)CC(c2ccco2)C1	-2.4	28.0*	-1.2	1.1
CCn1c(CCCc2ccc(OC)c(C)c2)n[nH]c1=S	-1.8	28.7*	-2.4	2.3
CC(=O)Nc1ccc(S(=O)(=O)N2CCN(c3ccc(C)c(Cl)c3)CC2)cc1	-3.9	-1.7	-4.0	19.8*
COc1ccc2oc(C(=O)OCC(=O)N(C)C3CCCCC3)c(C)c2c1	·	·	·	-1.8
CCCCn1nnnc1NCc1ccc(C)cc1	1.1	3.8	-0.5	·
NCCCS(=O)(=O)O	-0.6	1.5	0.3	19.3*!
CN=c1scc(C)n1/N=C/c1cc(Br)c(O)c(Br)c1	0.3	18.5	-1.8	3.8
CCN(c1ccc(N=Cc2c(O)n(Cc3ccc(OC)cc3)c(=O)c3ccccc23)cc1)C(C)C	-3.4	-2.0	-2.1	·
C/C(=N\NC(N)=S)C1(C)CC2(CC(C)(C)OC2=O)C(=O)O1 (stereo not given)	-2.7	24.3	-2.8	18.7*
CC(=O)Nc1ccc(Cc2nc3c([nH]2)c(=O)n(C)c(=O)n3C)cc1	11.8*	-3.0	0.5	-3.8
CCCCNC(=S)NNC(=O)c1c(C)nc2ccccn12	-2.3	38.2*	-5.9	0.3
Cc1cc(C)c2c(N)c(C(=O)Nc3ncc(C)s3)sc2n1	-5.5	9.9	-0.7	16.8*
CN1CCN(C2=Nc3c(Cl)cc(Cl)c4cccc2c34)CC1	-0.5	6.6	7.7*	1.1
O=C(CSc1ncccn1)NCC1CCCO1 (stereo not given)	-2.1	3.3	-1.2	0.2
Cc1cc(NC(=O)c2cc([N+](=O)[O-])cc([N+](=O)[O-])c2C)no1	-0.5	-5.8	-1.9	-2.9
Cc1cc(C)c[n+](-c2[nH]c(=O)sc2/C=N/N=C(\N)[S-])c1	-3.6	11.7	-4.3	4.2
CC(=O)Nc1cccc(NC(=O)c2cc(-c3cccnc3)nc3ccc(Br)cc23)c1	5.2*	1.6	0.3	6.7
O=C(NNc1cc(C(F)(F)F)nc2ccccc12)Nc1cccc(Cl)c1	-2.6	26.6	-1.8	2.3
O=C(CCl)Nc1cc(-c2ccccc2)nn1-c1ccccc1	-2.0	4.0	-0.4	68.1*
Oc1oc(-c2ccc(Br)cc2)nc1/C=N/c1ccccn1	-1.0	-0.1	-1.7	22.7*
O=C(NCC1CCCO1)c1ccc(CSCc2cccc(F)c2)o1 (stereo not given)	-3.5	1.9	-3.9	2.1
Cc1c(OCC(=O)NCCCN2CCOCC2)ccc2c(-c3ccccc3)cc(=O)oc12	-1.5	-3.7	0.9	1.3

Source: PubChem BioAssay
